Test results from ChEMBL document CHEMBL1134450, “Solid-phase synthesis of a nonpeptide RGD mimetic library: new selective alphavbeta3 integrin antagonists” (J Med Chem, 2001).
Where a SMILES comes first, the peptide text is derived from it. [ ]: non-standard residue; d: D form. NMeF = CN[C@@H](Cc1ccccc1)C(=O)O; azaGly = NNC(=O)O

Assays:
[1] = biological target: Integrin alpha-IIb/beta-3 (Homo sapiens, UniProt P05106+P08514); test: Inhibitory activity against alpha IIb beta 3 integrin; assay type: protein-complex assay
Integrin alpha-IIb/beta-3, sequence (P05106 27-788 limits assumed): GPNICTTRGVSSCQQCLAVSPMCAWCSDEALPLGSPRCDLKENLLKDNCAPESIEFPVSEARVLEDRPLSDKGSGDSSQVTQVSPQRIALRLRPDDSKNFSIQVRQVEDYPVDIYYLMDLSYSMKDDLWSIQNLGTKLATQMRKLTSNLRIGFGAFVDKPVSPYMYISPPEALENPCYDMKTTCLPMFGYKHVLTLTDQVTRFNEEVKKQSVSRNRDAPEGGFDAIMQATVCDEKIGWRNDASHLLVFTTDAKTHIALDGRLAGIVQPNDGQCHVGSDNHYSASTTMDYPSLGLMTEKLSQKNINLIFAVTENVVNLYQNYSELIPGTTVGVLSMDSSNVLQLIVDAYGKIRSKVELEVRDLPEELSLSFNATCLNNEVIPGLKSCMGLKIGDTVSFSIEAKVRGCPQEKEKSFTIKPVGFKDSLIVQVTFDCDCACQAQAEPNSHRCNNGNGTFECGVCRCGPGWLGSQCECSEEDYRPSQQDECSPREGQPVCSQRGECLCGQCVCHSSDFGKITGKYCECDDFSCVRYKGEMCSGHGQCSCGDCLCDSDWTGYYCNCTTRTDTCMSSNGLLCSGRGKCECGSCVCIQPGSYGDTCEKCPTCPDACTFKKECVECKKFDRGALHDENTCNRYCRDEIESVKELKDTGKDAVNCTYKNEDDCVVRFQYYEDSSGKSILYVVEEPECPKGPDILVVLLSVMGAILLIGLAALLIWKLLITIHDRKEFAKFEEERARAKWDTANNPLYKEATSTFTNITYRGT
Integrin alpha-IIb/beta-3, sequence (P08514 32-887 limits assumed): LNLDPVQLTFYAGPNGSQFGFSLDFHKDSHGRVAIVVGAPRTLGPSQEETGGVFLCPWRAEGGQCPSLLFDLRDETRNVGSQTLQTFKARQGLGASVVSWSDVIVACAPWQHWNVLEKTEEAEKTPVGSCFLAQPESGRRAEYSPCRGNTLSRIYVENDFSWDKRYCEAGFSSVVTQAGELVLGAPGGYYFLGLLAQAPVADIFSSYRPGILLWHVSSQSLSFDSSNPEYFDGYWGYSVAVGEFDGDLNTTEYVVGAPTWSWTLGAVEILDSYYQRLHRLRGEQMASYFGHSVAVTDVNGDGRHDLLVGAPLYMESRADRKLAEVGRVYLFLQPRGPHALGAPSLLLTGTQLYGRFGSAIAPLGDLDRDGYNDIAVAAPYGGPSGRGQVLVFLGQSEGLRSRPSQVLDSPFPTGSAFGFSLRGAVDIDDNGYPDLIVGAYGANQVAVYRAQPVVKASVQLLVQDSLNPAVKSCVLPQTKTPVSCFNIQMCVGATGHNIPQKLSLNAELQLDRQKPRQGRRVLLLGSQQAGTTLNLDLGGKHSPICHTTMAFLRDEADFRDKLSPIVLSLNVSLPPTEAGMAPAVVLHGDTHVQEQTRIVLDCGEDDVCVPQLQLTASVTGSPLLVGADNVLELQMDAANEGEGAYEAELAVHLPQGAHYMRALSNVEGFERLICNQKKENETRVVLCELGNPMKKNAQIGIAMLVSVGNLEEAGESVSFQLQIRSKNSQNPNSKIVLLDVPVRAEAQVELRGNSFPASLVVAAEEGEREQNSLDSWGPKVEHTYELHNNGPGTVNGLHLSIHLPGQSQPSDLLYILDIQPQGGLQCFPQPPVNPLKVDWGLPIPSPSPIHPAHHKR
Integrin alpha-IIb/beta-3, sequence (P08514 891-1039 limits assumed): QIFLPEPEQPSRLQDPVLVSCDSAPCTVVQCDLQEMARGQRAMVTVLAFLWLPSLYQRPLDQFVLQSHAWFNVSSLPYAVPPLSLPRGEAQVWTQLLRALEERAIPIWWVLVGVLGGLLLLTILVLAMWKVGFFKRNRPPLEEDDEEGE
In short: (§1)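 Solid-phase competition binding. αvβ3 was recombinant, from baculovirus, purified on LM609 antibody column, paired with biotinylated human vitronectin. αIIbβ3 was paired with biotinylated human fibrinogen. Integrins coated at 1 µg/mL, blocked, then compounds serially diluted and co-incubated with ligand (1 µg/mL), 37 °C, 3 h. Read-out was alkaline-phosphatase anti-biotin.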

Integrin alpha-V/beta-3 = Integrin alpha-V/beta-3 (Homo sapiens, UniProt P05106+P06756); test: Inhibitory activity against vitronectin receptor (alpha V beta 3); assay type: protein-complex assay; in short: as §1
Integrin alpha-V/beta-3, sequence (P05106 27-788 limits assumed): as the sequence (P05106 27-788 limits assumed) above
Integrin alpha-V/beta-3, sequence (P06756 31-889 limits assumed): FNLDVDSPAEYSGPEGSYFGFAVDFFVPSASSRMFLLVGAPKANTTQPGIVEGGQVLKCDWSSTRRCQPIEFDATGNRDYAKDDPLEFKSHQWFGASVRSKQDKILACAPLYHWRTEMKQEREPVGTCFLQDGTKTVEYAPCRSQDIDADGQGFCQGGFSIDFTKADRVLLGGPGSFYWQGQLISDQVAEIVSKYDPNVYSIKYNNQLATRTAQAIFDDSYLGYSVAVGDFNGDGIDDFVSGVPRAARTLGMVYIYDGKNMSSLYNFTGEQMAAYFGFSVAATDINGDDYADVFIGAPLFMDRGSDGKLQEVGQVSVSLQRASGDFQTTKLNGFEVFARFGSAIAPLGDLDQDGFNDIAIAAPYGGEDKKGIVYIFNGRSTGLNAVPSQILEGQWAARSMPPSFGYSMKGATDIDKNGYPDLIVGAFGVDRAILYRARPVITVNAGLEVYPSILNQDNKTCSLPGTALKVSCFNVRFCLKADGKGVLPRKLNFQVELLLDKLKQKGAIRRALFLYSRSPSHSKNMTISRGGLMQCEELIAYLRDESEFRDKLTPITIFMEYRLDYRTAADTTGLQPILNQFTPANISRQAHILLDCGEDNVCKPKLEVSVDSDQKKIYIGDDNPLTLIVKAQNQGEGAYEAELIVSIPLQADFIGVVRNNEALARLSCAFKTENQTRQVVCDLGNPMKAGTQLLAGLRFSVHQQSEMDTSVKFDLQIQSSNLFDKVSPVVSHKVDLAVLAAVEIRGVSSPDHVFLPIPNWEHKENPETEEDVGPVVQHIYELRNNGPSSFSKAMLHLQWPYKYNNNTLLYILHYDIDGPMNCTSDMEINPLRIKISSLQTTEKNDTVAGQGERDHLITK
Integrin alpha-V/beta-3, sequence (P06756 891-1048 limits assumed): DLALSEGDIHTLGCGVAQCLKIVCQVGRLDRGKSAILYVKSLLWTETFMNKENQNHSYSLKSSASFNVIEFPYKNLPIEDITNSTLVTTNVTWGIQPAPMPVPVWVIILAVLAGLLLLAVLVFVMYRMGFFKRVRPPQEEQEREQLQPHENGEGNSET

[2] = Partition coefficient (logP); assay type: physicochemical; details: octanol/water
[3] = biological target: Integrin alpha-V/beta-3 and alpha-IIb/beta 3 (Homo sapiens) (UniProt P05106+P06756+P08514); test: Selectivity designates the quotient of affinities to integrins alpha v beta-3 and alpha IIb beta3; assay type: protein assay
In short: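 Quotient of IC50 values from the immobilized-integrin competition assays: αvβ3 against biotinylated vitronectin and αIIbβ3 against biotinylated fibrinogen. Ligand at 1 µg/mL, 37 °C, 3 h, anti-biotin alkaline-phosphatase detection. IC50 came from sigmoid fits of triplicates.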

| IC50 [1] | IC50 (Integrin alpha-V/beta-3) | logP [2] | Selectivity [3] | Structure (SMILES) |
| --- | --- | --- | --- | --- |
| 8500 nM | 0.8 nM | 0.7 | – | N=C(N)Nc1cccc(C(=O)NNC(=O)NC(CC(=O)O)c2ccccc2)c1 (stereo unspecified) |
| > 1000 nM | 0.9 nM | 0.58 | – | COc1ccc(C(CC(=O)O)NC(=O)NNC(=O)c2cccc(N=C(N)N)c2)cc1 (stereo unspecified) |
| – | – | – | 415 | CC(C)[C@@H]1NC(=O)[C@H](CCCN=C(N)N)NC(=O)CNC(=O)[C@H](CC(=O)O)NC(=O)[C@H](Cc2ccccc2)NC1=O (cyclo(DGRVF)) |
| > 10000 nM | 42 nM | 1.52 | – | COc1ccc(C(CC(=O)O)NC(=O)NNC(=O)CCCCNc2cc(C)ccn2)cc1 (stereo unspecified) |
| > 1000 nM | 1 nM | 1.82 | – | NC(N)=Nc1cccc(C(=O)NNC(=O)NC(CC(=O)O)c2cc(Cl)cc(Cl)c2)c1 (stereo unspecified) |
| – | 35 nM | 2.23 | – | Cc1ccnc(NCCCCC(=O)NNC(=O)CC(CC(=O)O)c2ccc(F)cc2)c1 (stereo unspecified) |
| > 10000 nM | 22 nM | 1.94 | – | COc1ccc(C(CC(=O)O)CC(=O)NNC(=O)CCCCNc2cc(C)ccn2)cc1 (stereo unspecified) |
| > 1000 nM | 26 nM | 3.11 | – | CC(=N)Nc1cccc(C(=O)NNC(=O)CC(CC(=O)O)c2ccc(-c3ccccc3)cc2)c1 (stereo unspecified) |
| – | – | – | 270 | CC(C)[C@@H]1NC(=O)[C@H](CCCN=C(N)N)NC(=O)NNC(=O)[C@H](CC(=O)O)NC(=O)[C@H](Cc2ccccc2)N(C)C1=O (cyclo(D[azaGly]RV[NMeF])) |
| > 1000 nM | 40 nM | 2.27 | – | CC(N)=Nc1cccc(C(=O)NNC(=O)CC(CC(=O)O)c2ccc(Br)cc2)c1 (stereo unspecified) |
| > 10000 nM | 150 nM | -2.42 | – | NC(=O)C(CC(=O)O)NC(=O)NNC(=O)c1cccc(N=C(N)N)c1 (stereo unspecified) |
| > 10000 nM | 27 nM | 1.7 | – | NC(N)=Nc1cccc(C(=O)NNC(=O)NC(CC(=O)O)c2cccc3ccccc23)c1 (stereo unspecified) |
| > 10000 nM | 37 nM | 1.64 | – | Cc1ccnc(NCCCCC(=O)NNC(=O)NC(CC(=O)O)c2ccccc2)c1 (stereo unspecified) |
| – | 1400 nM | -0.07 | – | Cc1ccnc(NCCCCC(=O)NNC(=O)NCCC(=O)O)c1 |
| > 1000 nM | 4 nM | 1.28 | – | N=C(N)Nc1cccc(C(=O)NNC(=O)CC(CC(=O)O)c2ccc(F)cc2)c1 (stereo unspecified) |
| 1000 nM | 40 nM | -0.26 | – | N=C(N)NCCCCC(=O)NNC(=O)NC(CC(=O)O)c1ccccc1 (stereo unspecified) |
| > 10000 nM | 15 nM | 1.13 | – | N=C(N)Nc1cccc(C(=O)NNC(=O)CC(CC(=O)O)c2ccccc2)c1 (stereo unspecified) |
| > 10000 nM | 23 nM | 1.44 | – | CC(=N)Nc1cccc(C(=O)NNC(=O)CC(CC(=O)O)c2ccccc2)c1 (stereo unspecified) |
| – | 130 nM | 3.17 | – | Cc1ccnc(NCCCCC(=O)NNC(=O)NC(CC(=O)O)c2ccc(OC(F)(F)F)cc2)c1 (stereo unspecified) |
| – | 6 nM | 2.55 | – | CC(=N)Nc1cccc(C(=O)NNC(=O)CC(CC(=O)O)c2cc(Cl)cc(Cl)c2)c1 (stereo unspecified) |
| 1000 nM | 0.7 nM | 2.8 | – | N=C(N)Nc1cccc(C(=O)NNC(=O)CC(CC(=O)O)c2ccc(-c3ccccc3)cc2)c1 (stereo unspecified) |
| > 10000 nM | 80 nM | 2.76 | – | Cc1ccnc(NCCCCC(=O)NNC(=O)NC(CC(=O)O)c2cc(Cl)cc(Cl)c2)c1 (stereo unspecified) |
| – | 210 nM | 3.54 | – | O=C(O)CC(CC(=O)NNC(=O)c1cccc(Nc2ccccn2)c1)c1cc(Cl)cc(Cl)c1 (stereo unspecified) |

| IC50 [1] | IC50 (Integrin alpha-V/beta-3) | logP [2] | Selectivity [3] | Structure (SMILES) |
| --- | --- | --- | --- | --- |
| – | 7 nM | 2.47 | – | Cc1ccnc(NCCCCC(=O)NNC(=O)NC(CC(=O)O)c2ccc(Br)cc2)c1 (stereo unspecified) |
| > 1000 nM | 2 nM | 1.68 | – | N=C(N)Nc1cccc(C(=O)NNC(=O)CC(CC(=O)O)c2ccc(Cl)cc2)c1 (stereo unspecified) |
| 1000 nM | 2 nM | 2.24 | – | N=C(N)Nc1cccc(C(=O)NNC(=O)CC(CC(=O)O)c2cc(Cl)cc(Cl)c2)c1 (stereo unspecified) |
| – | 15 nM | 2.63 | – | Cc1ccnc(NCCCCC(=O)NNC(=O)CC(CC(=O)O)c2ccc(Cl)cc2)c1 (stereo unspecified) |
| 7000 nM | 0.3 nM | 2.2 | – | Cc1ccnc(NCCCCC(=O)NNC(=O)NC(CC(=O)O)c2ccc(Cl)cc2)c1 (stereo unspecified) |
| – | – | – | > 70 | N=C(N)Nc1cccc(C(=O)NNC(=O)NC(CC(=O)O)C(N)=O)c1 (stereo unspecified) |
| > 1000 nM | 3 nM | 2.23 | – | N=C(N)Nc1cccc(C(=O)NNC(=O)NC(CC(=O)O)c2ccc(OC(F)(F)F)cc2)c1 (stereo unspecified) |
| 5500 nM | 0.1 nM | 1.26 | – | N=C(N)Nc1cccc(C(=O)NNC(=O)NC(CC(=O)O)c2ccc(Cl)cc2)c1 (stereo unspecified) |
| > 1000 nM | 1 nM | 1 | – | COc1ccc(C(CC(=O)O)CC(=O)NNC(=O)c2cccc(NC(=N)N)c2)cc1 (stereo unspecified) |
| > 1000 nM | 37 nM | 1.31 | – | COc1ccc(C(CC(=O)O)CC(=O)NNC(=O)c2cccc(N=C(C)N)c2)cc1 (stereo unspecified) |
| 1000 nM | 6 nM | 0.86 | – | NC(N)=Nc1cccc(C(=O)NNC(=O)NC(CC(=O)O)c2ccc(F)cc2)c1 (stereo unspecified) |
| 8000 nM | 160 nM | 2 | – | CC(=N)Nc1cccc(C(=O)NNC(=O)CC(CC(=O)O)c2ccc(Cl)cc2)c1 (stereo unspecified) |
| – | 3 nM | – | 1000 | Cc1ccnc(NCCCCC(=O)NNC(=O)CC(CC(=O)O)c2ccc(-c3ccccc3)cc2)c1 (stereo unspecified) |
| – | 140 nM | 2.64 | – | Cc1ccnc(NCCCCC(=O)NNC(=O)NC(CC(=O)O)c2cccc3ccccc23)c1 (stereo unspecified) |
| 9000 nM | 6 nM | 2.9 | – | Cc1ccnc(NCCCCC(=O)NNC(=O)CC(CC(=O)O)c2ccc(Br)cc2)c1 (stereo unspecified) |
| > 1000 nM | 1 nM | 1.53 | – | N=C(N)Nc1cccc(C(=O)NNC(=O)NC(CC(=O)O)c2ccc(Br)cc2)c1 (stereo unspecified) |
| > 10000 nM | 48 nM | 1.8 | – | Cc1ccnc(NCCCCC(=O)NNC(=O)NC(CC(=O)O)c2ccc(F)cc2)c1 (stereo unspecified) |
| – | – | – | 1460 | CC(C)[C@@H]1NC(=O)[C@H](CCCN=C(N)N)NC(=O)CNC(=O)[C@H](CC(=O)O)NC(=O)[C@H](Cc2ccccc2)N(C)C1=O (cyclo(DGRV[NMeF])) |
| > 10000 nM | 7 nM | 2.07 | – | Cc1ccnc(NCCCCC(=O)NNC(=O)CC(CC(=O)O)c2ccccc2)c1 (stereo unspecified) |
| > 10000 nM | 9 nM | 3.19 | – | Cc1ccnc(NCCCCC(=O)NNC(=O)CC(CC(=O)O)c2cc(Cl)cc(Cl)c2)c1 (stereo unspecified) |
| > 10000 nM | 1000 nM | – | 8 | NCCCC[C@H](NC(=O)[C@@H]1CCCN1C(=O)[C@H](CO)NC(=O)[C@H](CC(=O)O)NC(=O)CNC(=O)[C@H](CCCN=C(N)N)NC(=O)CN)C(=O)O |
| > 1000 nM | 160 nM | 1.6 | – | CC(=N)Nc1cccc(C(=O)NNC(=O)CC(CC(=O)O)c2ccc(F)cc2)c1 (stereo unspecified) |
| > 1000 nM | 2 nM | 1.95 | – | N=C(N)Nc1cccc(C(=O)NNC(=O)CC(CC(=O)O)c2ccc(Br)cc2)c1 (stereo unspecified) |
